Source: paper PMC11959959 (Acta Pharmaceutica Sinica. B, 2024)

Key:
B16F10 cells = assay: Cell uptake assay in B16F10 cells; assay type: cell-based, murine; conditions: 750 kBq/mL, 5-80 min
[1] = tested on: B16F10 tumor-bearing mice; assay: PET/CT imaging in B16F10 tumor-bearing mice; assay type: in vivo; conditions: 0.5 and 1 h p.i.
Method in brief: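 Mice bear s.c. B16F10 allografts (1×10^6 cells, left flank), imaged at tumor volume ≥100 mm³, usually day 10. They receive 200 μCi of tracer in 100 μL normal saline by tail vein. Dynamic micro-PET/CT runs for 1 h from injection, with three mice per tracer. The PEGylated tracer also gets static scans at 0.5, 1, 5, 10 and 24 h. Data are decay-corrected and given as %ID/g.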

[^64Cu]QM-2303: 64Cu-labeled PEGibody from QM-2302 PEGylated with 4-arm PEG (KSSPHSRNSGSGSGSGSGRGDSPC; NOTA conjugated to the N-terminus; thiol group of the C-terminal cysteine linked to 4-arm PEG; labelled with ^64Cu in the cell assays)
cell uptake / percentage of binding to integrin α5β1 (B16F10 cells): greater percentage of binding to integrin α5β1 than [^64Cu]QM-2301 and [^64Cu]QM-2302 | kidney accumulation [1]: comparable to that of [^64Cu]QM-2301
